Assay results pooled from the literature.
Lines come from different studies, so protocols differ.
Target: Dual specificity protein kinase CLK4 (CLK4, Homo sapiens, UniProt Q9HAZ1)

| SMILES | test | conditions | endpoint | result |
| --- | --- | --- | --- | --- |
| Cn1cncc1C1=CN(c2ncnc3[nH]cnc23)CCS1 | enzyme activity, inhibitor, radiometric | 50 nM | inhibition | 27.1% |
| CS(=O)(=O)N1CCCC(NC(=O)[C@H](CCC2CCCCC2)NC(=O)c2ccc(CNc3ncnc4c3nnn4-c3ccccc3)cc2)C1 (some centres unmarked) | cell-free assay, competition with immobilised ligand | 0.1 µM | remaining binding | 85% |
| CC(C)(C)c1nc(-c2cccc(NS(=O)(=O)c3c(F)cccc3F)c2F)c(-c2ccnc(N)n2)s1 | enzyme activity, inhibitor, radiometric | 1 µM | remaining activity | 74% |
| CN(c1ccnc(CNc2nc(Nc3ccc4c(c3)CC(=O)N4)ncc2C(F)(F)F)n1)S(C)(=O)=O | binding, competition with immobilised ligand | 1 µM | remaining binding | 1.4% |
| COc1cc(-c2cc(-c3ccc(N4CCNCC4)cc3)cnc2C)cc(OC)c1OC | enzyme activity, inhibitor | 0.1 µM | inhibition | 1% |
| CC(C)(O)[C@H]1CC[C@H](Nc2ccc3ncc(-c4cccc(C(F)(F)F)c4)n3n2)CC1 | enzyme activity, inhibitor | 1 µM | remaining activity | 21.3% |
| Cc1cc(NC(=O)c2cccc3cc(-c4cccc5[nH]nc(N)c45)ccc23)ccc1F | enzyme activity, inhibitor | 0.1 µM | activity vs control | 90% |
| C[C@@H]1CN(c2cc(-c3nn(C)c4ccc(OC5(C)CC5)cc34)ncn2)C[C@H](C)O1 | cell-free assay, competition with immobilised ligand | 1 µM | remaining binding | 100% |
| N#CCCc1ccc2c(c1)-c1[nH]c3ccc([N+](=O)[O-])cc3c1CC(=O)N2 | cell-free assay | 0.5 µM | remaining signal | 77.1% |
| Nc1ncnc2occ(-c3ccc(NC(=O)Nc4cc(C(F)(F)F)ccc4F)cc3)c12 | cell-free assay, inhibitor | 20 µM | remaining signal | 5.8% |
| Cn1cnc(Br)c1C1=CN(c2ncnc3[nH]cnc23)CCS1 | enzyme activity, inhibitor, radiometric | 50 nM | inhibition | 24% |
| O=C(Nc1cnn(-c2csc(C(=O)NC3COC3)c2)c1)Nc1c(F)cccc1Cl | enzyme activity, inhibitor | 5 µM | remaining activity | 93.2% |
| Cc1ccc(NC(=O)c2ccc(CN3CCN(C)CC3)cc2)cc1Nc1nc(-c2cccnc2)cs1 | cell-free assay | 0.5 µM | remaining signal | 93.3% |
| NS(=O)(=O)c1cc(NC(=O)Cc2ccccc2)ccc1Oc1cccc(Cl)c1 | cell-free assay, competition with immobilised ligand | 1 µM | remaining binding | 83% |
| O=C1Nc2ccc(Cl)cc2C1=Cc1cc(Cl)c(O)c(Cl)c1 | cell-free assay | 0.5 µM | remaining signal | 60.7% |
| CCOCCn1cc(C(=O)Nc2ccc(-n3nc(-c4cccnc4)cc3C(F)(F)F)cn2)ccc1=O | cell-free assay, competition with immobilised ligand | 1 µM | remaining binding | 100% |
| CNC(=O)c1cc(Oc2ccc(NC(=O)Nc3ccc(Cl)c(C(F)(F)F)c3)cc2)ccn1 | cell-free assay | 0.5 µM | remaining signal | 95.2% |
| CS(=O)(=O)Nc1cccc(-c2csc(NC(=O)CSc3nc4nccnc4c(=O)n3CCc3ccccc3)n2)c1 | enzyme activity, inhibitor | 10 µM | inhibition | 14% |
| O=C(Nc1cccnn1)N1CCC(=Cc2cccc(Oc3ccc(C(F)(F)F)cn3)c2)CC1 | cell-free assay, competition with immobilised ligand | 1 µM | remaining binding | 70% |
| Cc1cnc(NC2CCOCC2)nc1-n1cnc(C(=O)NC(CN)c2cc(F)cc(Cl)c2)c1 (centres unmarked) | enzyme activity, inhibitor, radiometric | 1 µM | remaining activity | 63% |
